Values joined by “and” are separate entries in the source; they are usually repeats but may differ in a detail not shown here. Equal entries are not always repeated.
Key:
Mus musculus [1] = assay: Median survival time of the untreated control groups, in which there are no 30-day survivors at dose 25 mg/kg in exp1; assay type: functional
Mus musculus [2] = assay: Median survival time of the untreated control groups, in which there are no 30-day survivors at dose 50 mg/kg in exp1; assay type: functional
Mus musculus [3] = assay: Change in weight by day 5, obtained by subtracting treated groups of animals minus control groups of animals at dose 25 mg/kg in exp1.; assay type: functional
In short: (§1)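 Mice were inoculated ip with 10^6 P388 leukemia cells on day 0, when treated and control mice weighed 19–22 g. Treatment was given ip once daily on days 1–5, within about 5 min of preparing the solution or suspension. Groups of six (occasionally five) were treated, with 30 untreated inoculated mice as controls. The day-5 weight change is the mean treated change minus the mean control change.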

Mus musculus [4] = assay: Mortality by day 5 expressed as number of mice died to the total treated at dose 100 mg/kg in exp1; 2/6; assay type: ADME, organism-based; parameters: dose 100 mg/kg; details: in vivo
Mus musculus [5] = assay: Median survival time of the treated control groups, in which there are no 30-day survivors at dose 50 mg/kg in exp1; assay type: functional
Mus musculus [6] = assay: Change in weight by day 5, obtained by subtracting treated groups of animals minus control groups of animals at dose 100 mg/kg in exp1.; assay type: functional; in short: as §1
Mus musculus [7] = assay: Median survival time of the treated control groups, in which there are no 30-day survivors at dose 25 mg/kg in exp1; assay type: functional
[8] = Ratio of median survival times for non-survivors at dose 50 mg/kg in exp1; assay type: functional; parameters: unit: %
In short: (§2)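 Mice were inoculated ip with 10^6 P388 leukemia cells on day 0. Groups of six (occasionally five) were dosed ip qd on days 1–5 with fresh suspensions; 30 mice served as untreated controls. Deaths were recorded daily up to day 60. T/C% compares the median survival of treated non-survivors (<60 days) with the control median. Medians used grouped data when there were no 30-day survivors, otherwise ungrouped data. t = toxic.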

Mus musculus [9] = assay: Mortality by day 5 expressed as number of mice died to the total treated at dose 50 mg/kg in exp1; 0/6; assay type: ADME, organism-based; parameters: dose 50 mg/kg; details: in vivo
Mus musculus [10] = assay: Median survival time of the untreated control groups, in which there are no 30-day survivors at dose 100 mg/kg in exp1; assay type: functional
[11] = Ratio of median survival times for non-survivors at dose 100 mg/kg in exp1; assay type: functional; parameters: unit: %; in short: as §2
Mus musculus [12] = assay: Median survival time of the treated control groups, in which there are no 30-day survivors at dose 100 mg/kg in exp1; assay type: functional
Mus musculus [13] = assay: Mortality by day 5 expressed as number of mice died to the total treated at dose 100 mg/kg in exp1; 6/6; assay type: ADME, organism-based; parameters: dose 100 mg/kg; details: in vivo
Mus musculus [14] = assay: Mortality by day 5 expressed as number of mice died to the total treated at dose 25 mg/kg in exp1; 0/6; assay type: ADME, organism-based; parameters: dose 25 mg/kg; details: in vivo
Mus musculus [15] = assay: Mortality by day 5 expressed as number of mice died to the total treated at dose 200 mg/kg in exp1; 5/6; assay type: ADME, organism-based; parameters: dose 200 mg/kg; details: in vivo
[16] = Ratio of median survival times for non-survivors at dose 50 mg/kg in exp1; t= toxic; assay type: ADME, organism-based; parameters: dose 50 mg/kg; details: in vivo
[17] = Ratio of number of 60-day survivors to the total treated mice at dose 25 mg/kg in exp2; 2/6; assay type: functional
[18] = Ratio of number of 30-day survivors to the total treated mice at dose 25 mg/kg in exp1; 2/6; assay type: functional
Mus musculus [19] = assay: Mortality by day 5 expressed as number of mice died to the total treated at dose 6 mg/kg in exp2; 0/6; assay type: ADME, organism-based; parameters: dose 6 mg/kg; details: in vivo
Mus musculus [20] = assay: Change in weight by day 5, obtained by subtracting treated groups of animals minus control groups of animals at dose 6 mg/kg in exp2; assay type: functional
In short: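 Mice were inoculated ip with 10^6 P388 leukemia cells on day 0 and weighed 19–22 g that day. Compound was given ip once daily on days 1–5, within about 5 min of preparing the solution or suspension, to groups of six (occasionally five). Thirty inoculated untreated mice served as controls. The value is the average weight change of treated mice minus that of controls on day 5.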

[21] = Ratio of median survival times for non-survivors at dose 25 mg/kg in exp2; assay type: functional; in short: as §2
Mus musculus [22] = assay: Median survival time of the treated control groups, in which there are no 30-day survivors at dose 25 mg/kg in exp2; assay type: functional
Mus musculus [23] = assay: Median survival time of the treated control groups, in which there are no 30-day survivors at dose 25 mg/kg in exp1*-based on the four of six that survived bryond 5th day; assay type: functional
Mus musculus [24] = assay: Change in weight by day 5, obtained by subtracting treated groups of animals minus control groups of animals at dose 12 mg/kg in exp2; assay type: functional; in short: as §1
[25] = Ratio of number of 60-day survivors to the total treated mice at dose 25 mg/kg in exp2; 1/6; assay type: functional
Mus musculus [26] = assay: Median survival time of the treated control groups, in which there are no 30-day survivors at dose 12 mg/kg in exp2; assay type: functional; details: 12 mg/kg
Mus musculus [27] = assay: Median survival time of the untreated control groups, in which there are no 30-day survivors at dose 12 mg/kg in exp2; assay type: functional
Mus musculus [28] = assay: Mortality by day 5 expressed as number of mice died to the total treated at dose 25 mg/kg in exp1; 2/6; assay type: ADME, organism-based; parameters: dose 25 mg/kg; details: in vivo
[29] = Ratio of median survival times for non-survivors at dose 25 mg/kg in exp1*-based on the four of six that survived bryond 5th day; assay type: functional
[30] = Ratio of number of 60-day survivors to the total treated mice at dose 25 mg/kg in exp1; 0/6; assay type: functional
Mus musculus [31] = assay: Mortality by day 5 expressed as number of mice died to the total treated at dose 25 mg/kg in exp2; 0/6; assay type: ADME, organism-based; parameters: dose 25 mg/kg; details: in vivo
Mus musculus [32] = assay: Change in weight by day 5, obtained by subtracting treated groups of animals minus control groups of animals at dose 50 mg/kg in exp2; assay type: functional; in short: as §1
[33] = Ratio of median survival times for non-survivors at dose 100 mg/kg in exp1; t=toxic; assay type: ADME, organism-based; parameters: dose 100 mg/kg; details: in vivo; in short: as §2
Mus musculus [34] = assay: Change in weight by day 5, obtained by subtracting treated groups of animals minus control groups of animals at dose 25 mg/kg in exp2; assay type: functional; in short: as §1
[35] = Ratio of number of 30-day survivors to the total treated mice at dose 25 mg/kg in exp2; 3/6; assay type: functional
[36] = Ratio of median survival times for non-survivors at dose 12 mg/kg in exp2; assay type: functional; details: 12 mg/kg; in short: as §2
Mus musculus [37] = assay: Median survival time of the untreated control groups, in which there are no 30-day survivors at dose 25 mg/kg in exp2; assay type: functional
Mus musculus [38] = assay: Mortality by day 5 expressed as number of mice died to the total treated at dose 50 mg/kg in exp1; 6/6; assay type: ADME, organism-based; parameters: dose 50 mg/kg; details: in vivo
Mus musculus [39] = assay: Mortality by day 5 expressed as number of mice died to the total treated at dose 150 mg/kg in exp2; 0/6; assay type: ADME, organism-based; parameters: dose 150 mg/kg; details: in vivo
[40] = Ratio of median survival times for non-survivors at dose 100 mg/kg in exp2; assay type: functional; in short: as §2
Mus musculus [41] = assay: Median survival time of the untreated control groups, in which there are no 30-day survivors at dose 150 mg/kg in exp2; assay type: functional
[42] = Ratio of median survival times for non-survivors at dose 200 mg/kg in exp1; t= toxic; assay type: ADME, organism-based; parameters: dose 200 mg/kg; details: in vivo; in short: as §2
Mus musculus [43] = assay: Change in weight by day 5, obtained by subtracting treated groups of animals minus control groups of animals at dose 50 mg/kg in exp1.; assay type: functional; in short: as §1
Mus musculus [44] = assay: Median survival time of the untreated control groups, in which there are no 30-day survivors at dose 100 mg/kg in exp2; assay type: functional
Mus musculus [45] = assay: Median survival time of the treated control groups, in which there are no 30-day survivors at dose 150 mg/kg in exp2; assay type: functional
[46] = Ratio of median survival times for non-survivors at dose 150 mg/kg in exp2; assay type: functional; in short: as §2
Mus musculus [47] = assay: Change in weight by day 5, obtained by subtracting treated groups of animals minus control groups of animals at dose 100 mg/kg in exp2; assay type: functional; in short: as §1
Mus musculus [48] = assay: Median survival time of the untreated control groups, in which there are no 30-day survivors at dose 200 mg/kg in exp1; assay type: functional
Mus musculus [49] = assay: Change in weight by day 5, obtained by subtracting treated groups of animals minus control groups of animals at dose 200 mg/kg in exp1.; assay type: functional; details: 200 mg/kg; in short: as §1
Mus musculus [50] = assay: Mortality by day 5 expressed as number of mice died to the total treated at dose 100 mg/kg in exp1; 0/6; assay type: ADME, organism-based; parameters: dose 100 mg/kg; details: in vivo
Mus musculus [51] = assay: Median survival time of the treated control groups, in which there are no 30-day survivors at dose 200 mg/kg in exp1; assay type: functional
Mus musculus [52] = assay: Mortality by day 5 expressed as number of mice died to the total treated at dose 200 mg/kg in exp1; 0/6; assay type: ADME, organism-based; parameters: dose 200 mg/kg; details: in vivo
Mus musculus [53] = assay: Median survival time of the treated control groups, in which there are no 30-day survivors at dose 50 mg/kg in exp2; assay type: functional
Mus musculus [54] = assay: Change in weight by day 5, obtained by subtracting treated groups of animals minus control groups of animals at dose 150 mg/kg in exp2; assay type: functional; in short: as §1
Mus musculus [55] = assay: Median survival time of the treated control groups, in which there are no 30-day survivors at dose 100 mg/kg in exp2; assay type: functional
[56] = Ratio of median survival times for non-survivors at dose 50 mg/kg in exp2; assay type: functional; in short: as §2
Mus musculus [57] = assay: Mortality by day 5 expressed as number of mice died to the total treated at dose 100 mg/kg in exp2; 0/6; assay type: ADME, organism-based; parameters: dose 100 mg/kg; details: in vivo

CS(=O)(=O)OCCBr
Median survival time (Mus musculus [1]): 11.1
Median survival time (Mus musculus [2]): 11.1
Change in weight (Mus musculus [3]): -0.7
Mortality (Mus musculus [4]): 2
Median survival time (Mus musculus [5]): 12.3
Change in weight (Mus musculus [6]): -3
Median survival time (Mus musculus [7]): 12
Ratio [8]: 110
Mortality (Mus musculus [9]): 0
Median survival time (Mus musculus [10]): 11.1
Ratio [11]: 106
Median survival time (Mus musculus [12]): 11.8
Mortality (Mus musculus [13]): 6
Mortality (Mus musculus [14]): 0

CS(=O)(=O)CS(=O)(=O)OCCF
Mortality (Mus musculus [15]): 5
Ratio [16]: Toxic
Ratio [17]: 2
Ratio [18]: 2
Mortality (Mus musculus [19]): 0
Median survival time (Mus musculus [1]): 11.2
Median survival time (Mus musculus [2]): 11.2
Change in weight (Mus musculus [20]): -1.8
Change in weight (Mus musculus [3]): -4.3
Ratio [21]: 286
Median survival time (Mus musculus [22]): 30
Median survival time (Mus musculus [23]): 31
Change in weight (Mus musculus [24]): -3.7
Ratio [25]: 1
Median survival time (Mus musculus [26]): 19.8 and 15
Median survival time (Mus musculus [27]): 10.5
Mortality (Mus musculus [28]): 2
Ratio [29]: 277
Ratio [30]: 0
Mortality (Mus musculus [31]): 0
Change in weight (Mus musculus [32]): -4.8
Ratio [33]: Toxic
Change in weight (Mus musculus [34]): -5.6
Median survival time (Mus musculus [10]): 11.2
Mortality (Mus musculus [13]): 6
Ratio [35]: 3
Ratio [36]: 188 and 142
Median survival time (Mus musculus [37]): 10.5
Mortality (Mus musculus [38]): 6

CCOS(=O)(=O)CS(C)(=O)=O
Mortality (Mus musculus [39]): 0
Ratio [40]: 170
Median survival time (Mus musculus [2]): 11.2
Median survival time (Mus musculus [41]): 10.5
Ratio [42]: Toxic
Change in weight (Mus musculus [43]): -1.4
Median survival time (Mus musculus [44]): 10.5
Median survival time (Mus musculus [45]): 11
Median survival time (Mus musculus [5]): 13.3
Ratio [46]: 104
Change in weight (Mus musculus [47]): -4.3
Median survival time (Mus musculus [48]): 11.2
Change in weight (Mus musculus [49]): -5 and -3.4
Mortality (Mus musculus [50]): 0
Median survival time (Mus musculus [51]): 6.9
Mortality (Mus musculus [52]): 0
Ratio [8]: 118
Change in weight (Mus musculus [32]): -1.8
Mortality (Mus musculus [9]): 0
Median survival time (Mus musculus [53]): 14
Change in weight (Mus musculus [54]): -5.4
Median survival time (Mus musculus [10]): 11.2
Median survival time (Mus musculus [55]): 17.9
Ratio [11]: 160
Median survival time (Mus musculus [12]): 18
Ratio [56]: 133
Mortality (Mus musculus [57]): 0

Source: ChEMBL document CHEMBL1122744, “2-Chloroethyl (methylsulfonyl)methanesulfonate and related (methylsulfonyl)methanesulfonates. Antineoplastic activity in vivo” (J Med Chem, 1984)
